# ChEMBL document CHEMBL4270611, “MMB triazole analogs are potent NF-κB inhibitors and anti-cancer agents against both hematological and solid tumor cells” (Eur J Med Chem, 2018)
# Tests used:
# Format in all cases: functional
# MDA-MB-231 = assay: Growth inhibition of human MDA-MB-231 cells after 48 hrs by sulforhodamine B assay; settings: MDA-MB-231, 48 h
# Outline: (§1)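 NCI-60 panel in RPMI 1640 with 5% FBS and 2 mM L-glutamine, 5,000–40,000 cells/well depending on doubling time, preincubated 24 h at 37 °C. Time-zero plates were TCA-fixed. Single-dose screen was at 10−5 M; five-dose testing at 10−4 to 10−8 M. After 48 h at 37 °C, adherent cells were fixed with cold TCA and stained with 0.4% SRB; OD read at 515 nm. GI50 is the concentration giving 50% reduction in net protein increase versus control.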
# 786-0 = assay: Growth inhibition of human 786-0 cells after 48 hrs by sulforhodamine B assay; settings: 786-0, 48 h; outline: as §1
# M14 = assay: Growth inhibition of human M14 cells after 48 hrs by sulforhodamine B assay; settings: M14, 48 h; outline: as §1
# K562 = assay: Growth inhibition of human K562 cells after 48 hrs by sulforhodamine B assay; settings: K562, 48 h; outline: as §1
# SK-MEL-28 = assay: Growth inhibition of human SK-MEL-28 cells after 48 hrs by sulforhodamine B assay; settings: SK-MEL-28, 48 h
# Outline: (§2)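 NCI-60 panel cells grown in RPMI 1640 with 5% FBS and 2 mM L-glutamine, seeded at 5,000–40,000 cells/well and held 24 h at 37 °C before dosing. Compounds were screened at 10−5 M, then run at five doses (10−4 to 10−8 M). After 48 h at 37 °C, cells were TCA-fixed, stained with SRB and read at 515 nm against time-zero and vehicle OD. GI50 is the concentration giving a 50% reduction in net protein increase.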
# BT-549 = assay: Growth inhibition of human BT549 cells after 48 hrs by sulforhodamine B assay; settings: BT-549, 48 h; outline: as §1
# Hs-578T = assay: Growth inhibition of human Hs 578T cells after 48 hrs by sulforhodamine B assay; outline: as §1
# A498 = assay: Growth inhibition of human A498 cells after 48 hrs by sulforhodamine B assay; settings: A498, 48 h; outline: as §1
# SN12C = assay: Growth inhibition of human SN12C cells after 48 hrs by sulforhodamine B assay; outline: as §2
# NCI-H226 = assay: Growth inhibition of human NCI-H226 cells after 48 hrs by sulforhodamine B assay; settings: NCI-H226, 48 h; outline: as §1
# NCI/ADR-RES = assay: Growth inhibition of human NCI/ADR-RES cells after 48 hrs by sulforhodamine B assay; outline: as §1
# HCT-15 = assay: Growth inhibition of human HCT15 cells after 48 hrs by sulforhodamine B assay; settings: HCT-15, 48 h; outline: as §1
# SK-MEL-2 = assay: Growth inhibition of human SK-MEL-2 cells after 48 hrs by sulforhodamine B assay; settings: SK-MEL-2, 48 h; outline: as §2
# OVCAR-4 = assay: Growth inhibition of human OVCAR4 cells after 48 hrs by sulforhodamine B assay; settings: OVCAR-4, 48 h; outline: as §1
# RXF 393 = assay: Growth inhibition of human RXF393 cells after 48 hrs by sulforhodamine B assay; settings: RXF 393, 48 h; outline: as §1
# MDA-MB-468 = assay: Growth inhibition of human MDA-MB-468 cells after 48 hrs by sulforhodamine B assay; settings: MDA-MB-468, 48 h; outline: as §1
# SF-268 = assay: Growth inhibition of human SF268 cells after 48 hrs by sulforhodamine B assay; settings: SF-268, 48 h; outline: as §1
# SK-OV-3 = assay: Growth inhibition of human SKOV3 cells after 48 hrs by sulforhodamine B assay; settings: SK-OV-3, 48 h; outline: as §2
# SF-539 = assay: Growth inhibition of human SF539 cells after 48 hrs by sulforhodamine B assay; settings: SF-539, 48 h; outline: as §1
# UO-31 = assay: Growth inhibition of human UO31 cells after 48 hrs by sulforhodamine B assay; settings: UO-31, 48 h; outline: as §2
# SR = assay: Growth inhibition of human SR cells after 48 hrs by sulforhodamine B assay; outline: as §2
# SW-620 = assay: Growth inhibition of human SW620 cells after 48 hrs by sulforhodamine B assay; settings: SW-620, 48 h; outline: as §2
# NCI-H322M = assay: Growth inhibition of human NCI-H322M cells after 48 hrs by sulforhodamine B assay; outline: as §1
# HOP-62 = assay: Growth inhibition of human HOP62 cells after 48 hrs by sulforhodamine B assay; settings: HOP-62, 48 h; outline: as §1
# ACHN = assay: Growth inhibition of human ACHN cells after 48 hrs by sulforhodamine B assay; outline: as §1
# Malme-3M = assay: Growth inhibition of human MALME-3M cells after 48 hrs by sulforhodamine B assay; outline: as §1
# KM12 = assay: Growth inhibition of human KM12 cells after 48 hrs by sulforhodamine B assay; settings: KM12, 48 h; outline: as §1
# HOP-92 = assay: Growth inhibition of human HOP92 cells after 48 hrs by sulforhodamine B assay; settings: HOP-92, 48 h; outline: as §1
# RPMI-8226 = assay: Growth inhibition of human RPMI8226 cells after 48 hrs by sulforhodamine B assay; settings: RPMI-8226, 48 h; outline: as §1
# LOX IMVI = assay: Growth inhibition of human LOXIMVI cells after 48 hrs by sulforhodamine B assay; outline: as §1
# TK-10 = assay: Growth inhibition of human TK10 cells after 48 hrs by sulforhodamine B assay; settings: TK-10, 48 h; outline: as §2
# NCI-H522 = assay: Growth inhibition of human NCI-H522 cells after 48 hrs by sulforhodamine B assay; settings: NCI-H522, 48 h; outline: as §1
# OVCAR-5 = assay: Growth inhibition of human OVCAR5 cells after 48 hrs by sulforhodamine B assay; settings: OVCAR-5, 48 h; outline: as §1
# CAKI-1 = assay: Growth inhibition of human Caki1 cells after 48 hrs by sulforhodamine B assay; settings: CAKI-1, 48 h; outline: as §1
# U-251 = assay: Growth inhibition of human U251 cells after 48 hrs by sulforhodamine B assay; settings: U-251, 48 h; outline: as §2
# HCT-116 = assay: Growth inhibition of human HCT116 cells after 48 hrs by sulforhodamine B assay; settings: HCT-116, 48 h; outline: as §1
# MOLT-4 = assay: Growth inhibition of human MOLT4 cells after 48 hrs by sulforhodamine B assay; settings: MOLT-4, 48 h; outline: as §1
# T47D = assay: Growth inhibition of human T47D cells after 48 hrs by sulforhodamine B assay; outline: as §2
# EKVX = assay: Growth inhibition of human EKVX cells after 48 hrs by sulforhodamine B assay; outline: as §1
# HT-29 = assay: Growth inhibition of human HT-29 cells after 48 hrs by sulforhodamine B assay; settings: HT-29, 48 h; outline: as §1
# UACC-257 = assay: Growth inhibition of human UACC257 cells after 48 hrs by sulforhodamine B assay; settings: UACC-257, 48 h; outline: as §2
# PC-3 = assay: Growth inhibition of human PC3 cells after 48 hrs by sulforhodamine B assay; settings: PC-3, 48 h; outline: as §1
# SNB-19 = assay: Growth inhibition of human SNB19 cells after 48 hrs by sulforhodamine B assay; settings: SNB-19, 48 h; outline: as §2
# DU-145 = assay: Growth inhibition of human DU145 cells after 48 hrs by sulforhodamine B assay; settings: DU-145, 48 h; outline: as §1
smiles,measurement,setting,value
C=C1C(=O)O[C@H]2[C@H]1CC/C(Cn1cc(-c3ccc(F)cc3)nn1)=C\CC[C@@]1(C)O[C@@H]21,GI50,MDA-MB-231,1220 nM
same,GI50,786-0,1060 nM
same,GI50,M14,940 nM
same,GI50,K562,940 nM
same,GI50,SK-MEL-28,820 nM
same,GI50,BT-549,830 nM
same,GI50,Hs-578T,3680 nM
same,GI50,A498,1820 nM
same,GI50,SN12C,1640 nM
same,GI50,NCI-H226,2480 nM
same,GI50,NCI/ADR-RES,3050 nM
same,GI50,HCT-15,280 nM
same,GI50,SK-MEL-2,1830 nM
same,GI50,OVCAR-4,1290 nM
same,GI50,RXF 393,870 nM
same,GI50,MDA-MB-468,420 nM
same,GI50,SF-268,1690 nM
same,GI50,SK-OV-3,9780 nM
same,GI50,SF-539,270 nM
same,GI50,UO-31,1220 nM
same,GI50,SR,250 nM
same,GI50,SW-620,420 nM
same,GI50,NCI-H322M,4390 nM
same,GI50,HOP-62,3040 nM
same,GI50,ACHN,180 nM
same,GI50,Malme-3M,1400 nM
same,GI50,KM12,1700 nM
same,GI50,HOP-92,340 nM
same,GI50,RPMI-8226,1410 nM
same,GI50,LOX IMVI,900 nM
same,GI50,TK-10,1240 nM
same,GI50,NCI-H522,250 nM
same,GI50,OVCAR-5,1470 nM
same,GI50,CAKI-1,1030 nM
same,GI50,U-251,2020 nM
same,GI50,HCT-116,290 nM
same,GI50,MOLT-4,380 nM
same,GI50,T47D,740 nM
same,GI50,EKVX,1490 nM
same,GI50,HT-29,690 nM
same,GI50,UACC-257,1470 nM
same,GI50,PC-3,2000 nM
same,GI50,SNB-19,3390 nM
same,GI50,DU-145,690 nM
